In ChEMBL document CHEMBL3091285, “Cytotoxic compounds from invasive giant salvinia (Salvinia molesta) against human tumor cells” (Bioorg Med Chem Lett, 2013) one finds GI50 and inhibition data, which are given here for 17 compounds.

One series concerns PC-3. Kind of series: Cytotoxicity against human PC3 cells assessed as growth inhibition by WST-8 assay. The series is classed as functional. A general note: Tetrazolium dyes change colour on reduction, which living cells bring about.
The test system of another series is A549. Kind of series: Cytotoxicity against human A549 cells assessed as growth inhibition by WST-8 assay. The series is classed as functional.
The nature of series [1]: Cytotoxicity against human MRC5 cells assessed as growth inhibition by WST-8 assay. The series is classed as cell-based.
For a further series, the system named is HL-60. The series can be described thus: Cytotoxicity against human HL60 cells assessed as growth inhibition by WST-8 assay. The series is classed as functional.
A short description of series [2]: Cytotoxicity against human BxPC3 cells assessed as growth inhibition by WST-8 assay. The series is classed as functional. The following applies: BXPC-3.
Series [3] in a line: Cytotoxicity against human PANC1 cells assessed as growth inhibition by WST-8 assay. The series is classed as functional. The note with it: PANC-1.
The next series relates to MDA-MB-231. The series can be described thus: Cytotoxicity against human MDA-MB-231 cells assessed as growth inhibition by WST-8 assay. The series is classed as functional.
The next series has as its system PANC-1. The series can be described thus: Antiproliferative activity against human PANC1 cells after 12 to 48 hrs by CCK-8 assay. The series is classed as functional, cell-based. The essentials: (§1)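 Pancreatic cancer cells (PANC-1, BxPC-3) exposed to test compound at 0 (control), 5, 10, 20, 40, 60, 80 or 100 uM, with concentration levels differing between compounds. Proliferation followed over incubation time, with viable cell number (x1,000) plotted against hours to assess dose-dependent suppression.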

The subject of a further series is BXPC-3. The series can be described thus: Antiproliferative activity against human BxPC3 cells after 12 to 48 hrs by CCK-8 assay. The series is classed as functional, cell-based. The essentials: as §1

A value given as a limit tells only on which side of the number the result lay.

Broadly, the GI50 is the concentration giving 50% growth inhibition. Take `CC(C)c1ccc2c3c(ccc2c1)C(C)(C)CCC3`: the GI50 (in the series with PC-3; with A549; in series [1]; in the series with HL-60; in [2]; in [3]) was greater than 100 µM in each case.
As for `CC(C)c1cc2ccc3c(c2cc1O)CCCC3(C)C`, the GI50 with PC-3 worked out at 43.6 µM; with A549, 42.2 µM; in [1], 55.4 µM; in the series with HL-60, 50 µM; in [2], 36.4 µM; in [3] it was 37.5 µM.
Take `CO[C@H]1c2cc(C(C)C)c(O)c(O)c2[C@@]23CCCC(C)(C)[C@@H]2[C@@H]1OC3=O`: the GI50 in the series with A549 came out at 86.5 µM.
In the case of `CC(C)c1cc2c(cc1O)[C@@]1(C)CCCC(C)(C)[C@@H]1C=C2`, the GI50 in the series with PC-3 was 58.1 µM; in the series with A549, 53.8 µM; in series [1] it was 59.2 µM; in the series with HL-60 it was 66.5 µM; in [2], 37.5 µM; in series [3], 46.7 µM.
As for `CC(C)c1cc2c(c(O)c1O)[C@@]1(C)CCCC(C)(C)C1=C(O)C2=O` [14-DEOXYCOLEON U], the GI50 is 8.39 µM in the series on PC-3; 9.1 µM with A549; 24.8 µM in [1]; 13.3 µM with HL-60; 37.3 µM in series [2]; greater than 100 µM in the series on MDA-MB-231. In series [3], the GI50 came out at 22.6 µM.
For the compound `CC(C)c1cc2c(cc1O)[C@@]1(C)CCCC(C)(C)C1=CC2=O`, the GI50 in the series on PC-3 was greater than 100 µM; in the series on A549, 84.5 µM; in the series on HL-60 it was 92.8 µM; in series [2], greater than 100 µM; in series [3], greater than 100 µM.
For `CC(C)c1cc2c(cc1O)[C@@]1(C)CCCC(C)(C)[C@@H]1CC2` [FERRUGINOL], the GI50 in the series on PC-3 turned out to be 56.5 µM; in the series on A549, 30.7 µM; in series [1], 40 µM; in the series on HL-60, 27.3 µM; in [2] it was 21.1 µM; in [3] it was 41.1 µM.
As for `CC(C)c1cc(C=O)c([C@@]2(C)CCCC(C)(C)[C@@H]2C=O)cc1O`, the GI50 in the series with A549 was 93.8 µM.
For the compound `CC(C)c1cc2c(cc1O)[C@@]1(C)CCCC(C)(C)[C@@H]1C[C@H]2CC1=CCC(O)(C(C)C)CC1` (some centres not stated), the GI50 stood at 54.2 µM with PC-3; 62.9 µM in the series with A549; 58.4 µM in series [1]; 48.1 µM in the series on HL-60; 87.3 µM in series [2]; 75 µM with MDA-MB-231. Further, the 50% growth inhibitory concentration (GI50) in series [3] was 60.4 µM. For the same compound, the inhibition entry with PANC-1 and with BXPC-3 was “Dose-dependent effect” each time.
As to `CC(C)c1cc2c(cc1O)[C@@]1(C)CCCC(C)(C)C1=C(O)C2=O`, the GI50 in the series on PC-3 turned out to be 13.2 µM; with A549, 11.1 µM; in [1], 20 µM; with HL-60, 11.5 µM; in series [2] it was 25 µM; in series [3] it was 23.1 µM. Further, the inhibition entry in the series on PANC-1 and with BXPC-3 was “Dose-dependent effect” throughout.
With `CC(C)c1cc2c(cc1O)[C@@]1(C)CCCC(C)(C)[C@@H]1CC2O` (some centres not stated), the GI50 was 85.6 µM in the series on PC-3; 75.1 µM in the series with A549; 70.5 µM in [1]; 75.2 µM in the series on HL-60; 74.7 µM in series [2]; 78.2 µM in series [3].
For the compound `CC(C)C1=C(O)C(=O)C2=C(C=C[C@H]3C(C)(C)CCC[C@]23C)C1=O`, the GI50 with PC-3 was found to be 46.3 µM; in the series on A549, 48 µM; in series [1] it was 40.2 µM; with HL-60, 30 µM; in [2], 41.7 µM; in series [3], 51.3 µM.
As to `CC(C)c1cc2c(c(O)c1O)[C@@]1(C)CCCC(C)(C)[C@@H]1CC2=O` [DEMETHYLCRYPTOJAPONOL], the GI50 with PC-3 was found to be 41 µM; with A549, 35 µM; in series [1] it was 40.2 µM; with HL-60, 35.3 µM; in [2] it was 45 µM; in [3], 43.1 µM.
For the compound `CC(C)C1=C(O)C(=O)C2=C(CC[C@H]3C(C)(C)CCC[C@]23C)C1=O` [ROYLEANONE], the GI50 in the series on PC-3 worked out at 27.1 µM; with A549, 30.1 µM; in [1], 45.7 µM; in the series on HL-60, 36.3 µM; in series [2], 51 µM; in series [3], 52.6 µM.
As for `CC(C)c1cc2c(cc1O)[C@@]1(C)CCCC(C)(C)[C@@H]1CC2=O` [SUGIOL], the concentration for 50% growth inhibition (GI50) in the series with PC-3 was greater than 100 µM; with A549, 79.8 µM; in [1] it was greater than 100 µM; in the series on HL-60, 68.6 µM; in series [2], 36.1 µM; in [3] it was 87.9 µM.
For `CC(C)C1=Cc2ccc3c(c2C(=O)C1=O)C(=O)CCC3(C)C`, the GI50 amounted to 19 µM in the series with PC-3; 24.9 µM with A549; 20.4 µM in series [1]; 23.3 µM in the series with HL-60; 20.5 µM in series [2]; 32.1 µM in series [3].
For `COc1cc2c(cc1C(C)C)C(=O)C(O)=C1C(C)(C)CCC[C@@]12C`, the GI50 in the series with A549 stood at 21.2 µM.
